# Reference: ChEMBL document CHEMBL1687801, “Pharmacokinetics-pharmacodynamics of a respiratory syncytial virus fusion inhibitor in the cotton rat model” (Antimicrob Agents Chemother, 2010)
# What was measured:
# [1] = test system: Respiratory syncytial virus; assay: Antiviral activity against respiratory syncytial virus long strain infected in cotton rat assessed as log reduction in epithelial lining fluid viral load at 12.5 mg/kg, sc single dose administered 24 hrs before viral infection by qRT-PCR assay; type: functional; settings: route subcutaneous
# Procedure, shortened: (§1)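 Nanocrystal suspension was given as a single s.c. dose to cotton rats (six per cohort). RSV Long (10⁶ PFU) was inoculated intranasally 24 h later. On day 4, BALF from a single 2.5 ml PBS lavage was lysed with DTT and lysis buffer, and RNA was extracted with an internal control. Monoplex real-time RT-PCR was run in duplicate against an eight-point 10-fold RSV RNA standard. Titers were urea-corrected to ELF; reduction was taken versus untreated controls.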
# Plasma = assay: Drug level in cotton rat plasma at 12.5 - 200 mg/kg, sc administered as single dose measured after 24 hrs; type: ADME, organism-based; parameters: dose 200 mg/kg, route subcutaneous; settings: in vivo
# Lung = assay: AUC (0 to 24 hrs) in Sprague-Dawley rat lung tissue at 10 mg/kg, iv administered as single bolus dose; type: ADME, organism-based; parameters: time < 24 hr, dose 10 mg/kg, route intravenous; settings: in vivo
# [2] = AUC (0 to 24 hrs) in Sprague-Dawley rat bronchoalveolar lavage fluid at 10 mg/kg, iv administered as single bolus dose; type: ADME, organism-based, Lung; parameters: time < 24 hr, dose 10 mg/kg, route intravenous; settings: in vivo
# [3] = Clearance in Sprague-Dawley rat plasma at 10 mg/kg, iv administered as single bolus dose; type: ADME, organism-based; parameters: dose 10 mg/kg, route intravenous
# [4] = Volume of distribution at steady state in Sprague-Dawley rat plasma at 10 mg/kg, iv administered as single bolus dose; type: ADME, organism-based; parameters: dose 10 mg/kg, route intravenous; settings: read-out: Vdss
# [5] = Ratio of AUC (0 to 24 hrs) in Sprague-Dawley rat lung tissue to plasma; type: ADME
# [6] = Drug level in Sprague-Dawley rat plasma at 10 mg/kg, iv administered as single bolus dose measured after 3 hrs; type: ADME, organism-based; parameters: dose 10 mg/kg, route intravenous; settings: read-out: Drug uptake
# [7] = Drug level in Sprague-Dawley rat lung tissue at 10 mg/kg, iv administered as single bolus dose measured after 3 hrs; type: ADME, organism-based; parameters: dose 10 mg/kg, route intravenous; settings: read-out: Drug uptake
# [8] = Drug level in Sprague-Dawley rat bronchoalveolar lavage fluid at 10 mg/kg, iv administered as single bolus dose measured after 3 hrs; type: ADME, organism-based, Lung; parameters: dose 10 mg/kg, route intravenous; settings: read-out: Drug uptake
# [9] = Drug level in cotton rat epithelial lining fluid at 10 mg/kg, iv administered as single bolus dose measured after 3 hrs; type: ADME, organism-based; parameters: dose 10 mg/kg, route intravenous; settings: read-out: Drug uptake
# [10] = Drug level in cotton rat bronchoalveolar lavage fluid at 10 mg/kg, iv administered as single bolus dose measured after 3 hrs; type: ADME, organism-based, Lung; parameters: dose 10 mg/kg, route intravenous; settings: read-out: Drug uptake
# [11] = test system: Respiratory syncytial virus; assay: Antiviral activity against respiratory syncytial virus long strain infected in cotton rat assessed as log reduction in epithelial lining fluid viral load at 25 mg/kg, sc single dose administered 24 hrs before viral infection by qRT-PCR assay; type: functional; settings: route subcutaneous; procedure, shortened: as §1
# [12] = test system: Respiratory syncytial virus; assay: Antiviral activity against respiratory syncytial virus long strain infected in cotton rat assessed as log reduction in epithelial lining fluid viral load at 50 mg/kg, sc single dose administered 24 hrs before viral infection by qRT-PCR assay; type: functional; settings: route subcutaneous; procedure, shortened: as §1
# [13] = test system: Respiratory syncytial virus; assay: Antiviral activity against respiratory syncytial virus long strain infected in cotton rat assessed as log reduction in epithelial lining fluid viral load at 100 mg/kg, sc single dose administered 24 hrs before viral infection by qRT-PCR assay; type: functional; settings: route subcutaneous; procedure, shortened: as §1
# [14] = test system: Respiratory syncytial virus; assay: Antiviral activity against respiratory syncytial virus long strain infected in cotton rat assessed as log reduction in epithelial lining fluid viral load at 200 mg/kg, sc single dose administered 24 hrs before viral infection by qRT-PCR assay; type: functional; settings: route subcutaneous; procedure, shortened: as §1
# [15] = test system: Respiratory syncytial virus; assay: Antiviral activity against respiratory syncytial virus long strain infected in cotton rat assessed as log reduction in epithelial lining fluid viral load at 12.5 mg/kg, sc single dose administered 24 hrs before viral infection by plaque assay; type: functional; settings: route subcutaneous
# Procedure, shortened: (§2)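 Cotton rats (60–100 g, six per dose cohort) received one s.c. dose of an aqueous slow-release nanocrystal suspension. At 24 h they were anesthetized with isoflurane and given 10⁶ PFU RSV Long intranasally in 0.1 ml. On day 4 lungs were lavaged once with 2.5 ml PBS. BALF supernatant was plaque-titrated on Vero cells (7 days, 37°C, methylene blue). Titers were urea-corrected to ELF; log reduction was taken versus untreated infected controls.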
# [16] = test system: Respiratory syncytial virus; assay: Antiviral activity against respiratory syncytial virus long strain infected in cotton rat assessed as log reduction in epithelial lining fluid viral load at 25 mg/kg, sc single dose administered 24 hrs before viral infection by plaque assay; type: functional; settings: route subcutaneous; procedure, shortened: as §2
# [17] = test system: Respiratory syncytial virus; assay: Antiviral activity against respiratory syncytial virus long strain infected in cotton rat assessed as log reduction in epithelial lining fluid viral load at 50 mg/kg, sc single dose administered 24 hrs before viral infection by plaque assay; type: functional; settings: route subcutaneous; procedure, shortened: as §2
# [18] = test system: Respiratory syncytial virus; assay: Antiviral activity against respiratory syncytial virus long strain infected in cotton rat assessed as log reduction in epithelial lining fluid viral load at 100 mg/kg, sc single dose administered 24 hrs before viral infection by plaque assay; type: functional; settings: route subcutaneous; procedure, shortened: as §2
# [19] = test system: Respiratory syncytial virus; assay: Antiviral activity against respiratory syncytial virus long strain infected in cotton rat assessed as log reduction in epithelial lining fluid viral load at 200 mg/kg, sc single dose administered 24 hrs before viral infection by plaque assay; type: functional; settings: route subcutaneous; procedure, shortened: as §2
# [20] = test system: Respiratory syncytial virus; assay: Antiviral activity against respiratory syncytial virus long strain infected in cotton rat assessed as maximum reduction in epithelial lining fluid viral load at 200 ng/ml plasma concentration; type: functional; parameters: scale not given: the % may be the effect or the level left
# Procedure, shortened: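 Plasma was drawn at 24 h after single s.c. nanocrystal doses (12.5–200 mg/kg) to cotton rats, just before intranasal RSV inoculation, and assayed by LC-MS/MS. Individual day-4 plaque-assay ELF titer reductions were plotted against this plasma concentration and fitted to a simple E_max model, E = (E_max × C24h)/(C24h + EC50).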
# [21] = AUC (0 to 24 hrs) in Sprague-Dawley rat plasma at 10 mg/kg, iv administered as single bolus dose; type: ADME, organism-based; parameters: time < 24 hr, dose 10 mg/kg, route intravenous
# [22] = test system: Respiratory syncytial virus; assay: microbe, parasite or virus in culture; settings: human respiratory syncytial virus, long, HeLaM
compound,measurement,setting,value
Cc1ccc(CCCO)c(NCc2ccc3nc(NCCCN4CCOCC4)n(Cc4nc(C)ccc4O)c3c2)c1,log10PFU/ml,[1],0.5
same,Drug uptake,Plasma,Active
same,AUC,Lung,131000 ng·h/mL
same,AUC,[2],170 ng·h/mL
same,clearance,[3],143 mL/min/kg
same,Vd,[4],55 L/kg
same,Kp,[5],122
same,concentration at 3 h,[6],63 ng/mL
same,concentration at 3 h,[7],9400 ng/mL
same,concentration at 3 h,[8],11 ng/mL
same,concentration at 3 h,[9],392 ng/mL
same,concentration at 3 h,[10],23 ng/mL
same,log10PFU/ml,[11],0.6
same,log10PFU/ml,[12],1.1
same,log10PFU/ml,[13],1.7
same,log10PFU/ml,[14],2.2
same,log10PFU/ml,[15],0.2
same,log10PFU/ml,[16],0.3
same,log10PFU/ml,[17],0.4
same,log10PFU/ml,[18],0.8
same,log10PFU/ml,[19],1.2
same,Activity,[20],50%
same,AUC(0-t) at 24 h,[21],1100 ng·h/mL
same,EC50,[22],0.07 ng/mL
